Test results: ChEMBL document CHEMBL4321830, “A Chemical-Intervention Strategy To Circumvent Peptide Hydrolysis by d-Stereoselective Peptidases” (J Med Chem, 2019)
Active and inactive are the calls of the source. No cut-off for these calls is given here. Where a SMILES comes first, the peptide text is derived from it. [ ]: non-standard residue; d: D form. The star is where a group is joined. d(aIle) = CC[C@H](C)[C@@H](N)C(=O)O; NMeF = CN[C@@H](Cc1ccccc1)C(=O)O; dDab = NCC[C@@H](N)C(=O)O; Octanoyl = CCCCCCCC(=O)*; Dab = NCC[C@H](N)C(=O)O; Aib = CC(C)(N)C(=O)O; Sar = CNCC(=O)O

Legend:
Staphylococcus aureus = experiment: Antibacterial activity against Staphylococcus aureus NCTC 10788 assessed as bacterial growth inhibition by microbroth dilution method; format: functional
D-peptidase BogQ = experiment: Substrate activity at bacterial D-peptidase BogQ expressed in Escherichia coli BL21 assessed as enzyme-mediated compound hydrolysis at 50 uM incubated for 1 hr by UPLC-MS analysis; format: ADME; details: bacteria; read-out: Activity
Procedure, shortened: (§1)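 His-purified (Ni-NTA) enzyme from IPTG-induced E. coli BL21 (200 μM IPTG after 15 °C hold). Substrate 50 μM with BogQ 20 nM for 1 h or TriFpep 200 nM for 24 h, 37 °C, in 25% PBS pH 7.4. Quenched with cold methanol, cleavage ratio by UPLC–MS at end point; two independent experiments.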

Escherichia coli [1] = experiment: Antibacterial activity against Escherichia coli NCTC 12241 assessed as bacterial growth inhibition by microbroth dilution method; format: functional
D-peptidase TriF = experiment: Substrate activity at Paenibacillus polymyxa CICC10580 D-peptidase TriF expressed in Escherichia coli BL21 assessed as enzyme-mediated compound hydrolysis at 50 uM incubated for 24 hrs by UPLC-MS analysis; format: ADME; details: read-out: Activity; procedure, shortened: as §1
[2] = Hemolytic activity in sheep erythrocytes assessed as hemolysis at 200 ug/ml incubated for 30 by spectrophotometry relative to control; format: ADME, cell-based, Ovis aries, Erythrocyte; details: read-out: Activity
Procedure, shortened: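 Defibrinated sheep blood washed four times in PBS, resuspended, mixed 1:1 with peptide in PBS (200 μg/mL in well before mixing); 30 min, 37 °C. Diluted, centrifuged, supernatant absorbance at 415 nm. Percent hemolysis relative to 0.1% Triton X-100, PBS blank; triplicate, two independent experiments averaged.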

Escherichia coli [3] = experiment: Binding affinity to Escherichia coli NCTC 12241 lipid 2 assessed as formation of zone of inhibition at 60 uM incubated for 16 hrs by spot-on-lawn assay
Procedure, shortened: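 E. coli NCTC 12241 suspended to OD600 ~1.0 in MHB, mixed into molten 0.75% MH soft agar and poured over 1.5% MHA. Peptide (final 60 μM) preincubated at 37 °C with 7 equiv chemically synthesized Gram-positive lipid II, 10 μL spotted alongside peptide alone; 16 h, 37 °C. Loss of inhibition zone indicates lipid II sequestration.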

SMILES | MIC (Staphylococcus aureus) [µg/mL] | metabolised at 1 h, 50 µM (D-peptidase BogQ) [%] | MIC (Escherichia coli [1]) [µg/mL] | metabolised at 24 h, 50 µM (D-peptidase TriF) [%] | hemolysis at 0.5 h, 200 ug/ml [2] [%] | Activity (Escherichia coli [3])
CCCCCCCC(=O)N[C@@H](C(=O)N[C@@H](CCN)C(=O)NCC(=O)N[C@H](CO)C(=O)N[C@H](Cc1c[nH]c2ccccc12)C(=O)N[C@@H](CO)C(=O)N[C@@H](CCN)C(=O)N[C@H](CCN)C(=O)N[C@@H](Cc1ccccc1)C(=O)N[C@@H](CCC(=O)O)C(=O)N[C@H](C(=O)N[C@@H](C(=O)N[C@@H](C)C(=O)O)C(C)C)C(C)C)C(C)C (Octanoyl-[dV][Dab]G[dS][dW]S[Dab][dDab]FEV[dV]A-OH) | > 50 | 60 | > 50 |  |  | 
CCCCCCCC(=O)N[C@@H](C(=O)N[C@H](CCN)C(=O)NCC(=O)N[C@H](CO)C(=O)N[C@H](Cc1c[nH]c2ccccc12)C(=O)NC(C)(C)C(=O)N[C@@H](CCN)C(=O)N[C@H](CCN)C(=O)N[C@@H](Cc1ccccc1)C(=O)N[C@@H](CCC(=O)O)C(=O)N[C@H](C(=O)N[C@@H](C(=O)N[C@@H](C)C(=O)O)C(C)C)C(C)C)C(C)C (Octanoyl-[dV][dDab]G[dS][dW][Aib][Dab][dDab]FEV[dV]A-OH) | > 50 |  | 3.13 | 0 |  | 
CCCCCCCC(=O)N[C@@H](C(=O)N[C@H](CCN)C(=O)NCC(=O)N[C@H](CO)C(=O)N[C@H](Cc1c[nH]c2ccccc12)C(=O)N[C@@H](CO)C(=O)N[C@@H](CCN)C(=O)N[C@H](CCN)C(=O)N[C@@H](Cc1ccccc1)C(=O)N[C@@H](CCC(=O)O)C(=O)N[C@H](C(=O)N[C@@H](C(=O)N[C@@H](C)C(=O)O)C(C)C)C(C)C)C(C)C (Octanoyl-[dV][dDab]G[dS][dW]S[Dab][dDab]FEV[dV]A-OH) | 50 | > 90 | 1.56 | 100 | 53 | 
CCCCCCCC(=O)N[C@@H](C(=O)N[C@H](CCN)C(=O)NCC(=O)N[C@H](CO)C(=O)N[C@H](Cc1c[nH]c2ccccc12)C(=O)N(C)CC(=O)N[C@@H](CCN)C(=O)N[C@H](CCN)C(=O)N(C)[C@@H](Cc1ccccc1)C(=O)N[C@@H](CCC(=O)O)C(=O)N[C@H](C(=O)N[C@@H](C(=O)N[C@@H](C)C(=O)O)[C@@H](C)CC)C(C)C)C(C)C (Octanoyl-[dV][dDab]G[dS][dW][Sar][Dab][dDab][NMeF]EV[d(aIle)]A-OH) | > 50 | 46 | 3.13 | 0 |  | 
CCCCCCCC(=O)N[C@@H](C(=O)N[C@H](CCN)C(=O)NCC(=O)N[C@H](CO)C(=O)N[C@H](Cc1c[nH]c2ccccc12)C(=O)N(C)CC(=O)N[C@@H](CCN)C(=O)N[C@H](CCN)C(=O)N[C@@H](Cc1ccccc1)C(=O)N[C@@H](CCC(=O)O)C(=O)N[C@H](C(=O)N[C@@H](C(=O)N[C@@H](C)C(=O)O)C(C)C)C(C)C)C(C)C (Octanoyl-[dV][dDab]G[dS][dW][Sar][Dab][dDab]FEV[dV]A-OH) | > 50 |  | 3.13 | 0 | 38 | Active
CCCCCCCC(=O)N[C@@H](C(=O)N[C@H](CCN)C(=O)NCC(=O)N[C@H](CO)C(=O)N[C@H](Cc1c[nH]c2ccccc12)C(=O)N(C)CC(=O)N[C@@H](CCN)C(=O)N[C@H](CCN)C(=O)N[C@@](C)(Cc1ccccc1)C(=O)N[C@@H](CCC(=O)O)C(=O)N[C@H](C(=O)N[C@@H](C(=O)N[C@@H](C)C(=O)O)[C@@H](C)CC)C(C)C)C(C)C | > 50 | 40 | > 50 | 0 |  | 
CCCCCCCC(=O)N[C@@H](C(=O)N[C@@H](C(=O)NCC(=O)N[C@H](CO)C(=O)N[C@H](Cc1c[nH]c2ccccc12)C(=O)N(C)CC(=O)N[C@@H](CCN)C(=O)N[C@H](CCN)C(=O)N(C)[C@@H](Cc1ccccc1)C(=O)N[C@@H](CCC(=O)O)C(=O)N[C@H](C(=O)N[C@@H](C(=O)N[C@@H](C)C(=O)O)C(C)C)C(C)C)C(C)C)C(C)C (Octanoyl-[dV][dV]G[dS][dW][Sar][Dab][dDab][NMeF]EV[dV]A-OH) | > 50 | 12 | > 50 | 0 |  | 
CCCCCCCC(=O)N[C@@H](C(=O)N[C@H](CCN)C(=O)NCC(=O)N[C@H](CO)C(=O)N[C@H](Cc1c[nH]c2ccccc12)C(=O)N[C@@H](CO)C(=O)N[C@@H](CCN)C(=O)N[C@H](CCN)C(=O)N[C@@](C)(Cc1ccccc1)C(=O)N[C@@H](CCC(=O)O)C(=O)N[C@H](C(=O)N[C@@H](C(=O)N[C@@H](C)C(=O)O)C(C)C)C(C)C)C(C)C | > 50 | 39 | > 50 |  |  | 
CCCCCCCC(=O)N[C@@H](C(=O)N[C@H](CCN)C(=O)NCC(=O)N[C@H](CO)C(=O)N[C@H](Cc1c[nH]c2ccccc12)C(=O)N(C)CC(=O)N[C@@H](CCN)C(=O)N[C@H](CCN)C(=O)N(C)[C@@H](Cc1ccccc1)C(=O)N[C@@H](CCC(=O)O)C(=O)N[C@H](C(=O)N[C@@H](C(=O)N[C@@H](C)C(=O)O)C(C)C)C(C)C)C(C)C (Octanoyl-[dV][dDab]G[dS][dW][Sar][Dab][dDab][NMeF]EV[dV]A-OH) | > 50 | 43 | 6.25 | 0 | 60 to 78 | Active
CCCCCCCC(=O)N[C@@H](C(=O)N[C@H](C)C(=O)NCC(=O)N[C@H](CO)C(=O)N[C@H](Cc1c[nH]c2ccccc12)C(=O)N(C)CC(=O)N[C@@H](CCN)C(=O)N[C@H](CCN)C(=O)N(C)[C@@H](Cc1ccccc1)C(=O)N[C@@H](CCC(=O)O)C(=O)N[C@H](C(=O)N[C@@H](C(=O)N[C@@H](C)C(=O)O)C(C)C)C(C)C)C(C)C (Octanoyl-[dV][dA]G[dS][dW][Sar][Dab][dDab][NMeF]EV[dV]A-OH) | > 50 | 11 | > 50 | 0 |  | 
CCCCCCCC(=O)N[C@@H](C(=O)N[C@H](CCN)C(=O)NCC(=O)N[C@H](CO)C(=O)N[C@H](Cc1c[nH]c2ccccc12)C(=O)N(C)CC(=O)N[C@@H](CCN)C(=O)N[C@H](CCN)C(=O)N[C@@](C)(Cc1ccccc1)C(=O)N[C@@H](CCC(=O)O)C(=O)N[C@H](C(=O)N[C@@H](C(=O)N[C@@H](C)C(=O)O)C(C)C)C(C)C)C(C)C | > 50 | 39 | > 50 | 0 |  | 
CCCCCCCC(=O)N[C@@H](C(=O)N[C@H](CCN)C(=O)NCC(=O)N[C@H](CO)C(=O)N[C@H](Cc1c[nH]c2ccccc12)C(=O)N[C@@H](CO)C(=O)N[C@@H](CCN)C(=O)N[C@H](CCN)C(=O)N(C)[C@@H](Cc1ccccc1)C(=O)N[C@@H](CCC(=O)O)C(=O)N[C@H](C(=O)N[C@@H](C(=O)N[C@@H](C)C(=O)O)C(C)C)C(C)C)C(C)C (Octanoyl-[dV][dDab]G[dS][dW]S[Dab][dDab][NMeF]EV[dV]A-OH) | > 50 | 15 | 6.25 |  | 30 | Active
CCCCCCCC(=O)N[C@@H](C(=O)N[C@H](CCN)C(=O)N(C)CC(=O)N[C@H](CO)C(=O)N[C@H](Cc1c[nH]c2ccccc12)C(=O)N[C@@H](CO)C(=O)N[C@@H](CCN)C(=O)N[C@H](CCN)C(=O)N(C)[C@@H](Cc1ccccc1)C(=O)N[C@@H](CCC(=O)O)C(=O)N[C@H](C(=O)N[C@@H](C(=O)N[C@@H](C)C(=O)O)C(C)C)C(C)C)C(C)C (Octanoyl-[dV][dDab][Sar][dS][dW]S[Dab][dDab][NMeF]EV[dV]A-OH) | > 50 | < 5 | > 50 |  |  | 
CCCCCCCC(=O)N[C@@H](C(=O)N[C@H](CCN)C(=O)NC(C)(C)C(=O)N[C@H](CO)C(=O)N[C@H](Cc1c[nH]c2ccccc12)C(=O)N[C@@H](CO)C(=O)N[C@@H](CCN)C(=O)N[C@H](CCN)C(=O)N[C@@H](Cc1ccccc1)C(=O)N[C@@H](CCC(=O)O)C(=O)N[C@H](C(=O)N[C@@H](C(=O)N[C@@H](C)C(=O)O)C(C)C)C(C)C)C(C)C (Octanoyl-[dV][dDab][Aib][dS][dW]S[Dab][dDab]FEV[dV]A-OH) | > 50 | > 90 | > 50 |  |  | 
CCCCCCCC(=O)N[C@@H](C(=O)N[C@H](CCN)C(=O)N(C)CC(=O)N[C@H](CO)C(=O)N[C@H](Cc1c[nH]c2ccccc12)C(=O)N[C@@H](CO)C(=O)N[C@@H](CCN)C(=O)N[C@H](CCN)C(=O)N[C@@H](Cc1ccccc1)C(=O)N[C@@H](CCC(=O)O)C(=O)N[C@H](C(=O)N[C@@H](C(=O)N[C@@H](C)C(=O)O)C(C)C)C(C)C)C(C)C (Octanoyl-[dV][dDab][Sar][dS][dW]S[Dab][dDab]FEV[dV]A-OH) | > 50 | > 90 | > 50 |  |  | 
CCCCCCCC(=O)N[C@@H](C(=O)N[C@H](CCN)C(=O)NC(C)(C)C(=O)N[C@H](CO)C(=O)N[C@H](Cc1c[nH]c2ccccc12)C(=O)N[C@@H](CO)C(=O)N[C@@H](CCN)C(=O)N[C@H](CCN)C(=O)N(C)[C@@H](Cc1ccccc1)C(=O)N[C@@H](CCC(=O)O)C(=O)N[C@H](C(=O)N[C@@H](C(=O)N[C@@H](C)C(=O)O)C(C)C)C(C)C)C(C)C (Octanoyl-[dV][dDab][Aib][dS][dW]S[Dab][dDab][NMeF]EV[dV]A-OH) | > 50 | < 5 | > 50 |  |  | 
